Source: paper PMC6923801 (Journal of medicinal chemistry, 2019)

Target: human GPR68 (Homo sapiens, UniProt Q15743)
Assay: GloSensor cAMP assay, proton-mediated Gs-cAMP production at human GPR68
Format: cell-based
Details: for Δ: difference of Log(αβ/KB) from that of 1; for Δ / −Log (KB) / Log (αβ/KB): human GPR68; for Log (α): affinity cooperativity; for Log (α) / Log (β): human GPR68, HEK293T, Gs-cAMP; for Log (α) / −Log (KB) / Log (αβ/KB) / Log (β): mean ± SEM; for −Log (KB): allosteric binding affinity from functional assay; for Log (αβ/KB): allosteric index; for Log (β): efficacy cooperativity
In short: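 HEK293T cells were transiently transfected with receptor and GloSensor cAMP plasmids, overnight (16–20 h). Cells were plated on poly-L-Lys in DMEM + 1% dFBS for 6–24 h, then loaded with 3.5 mM luciferin (HBSS, 20 mM TAPS, pH 8.40) for 1 h at 37 °C. Drug was applied in Ca/Mg-free HBSS pH buffers (MES 5.60–6.70, HEPES 6.80–8.20, TAPS 8.30–8.60) with 10 μM Ro 20-1724. Luminescence was read at 20–30 min.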

Sequence of human GPR68 (Q15743 whole entry): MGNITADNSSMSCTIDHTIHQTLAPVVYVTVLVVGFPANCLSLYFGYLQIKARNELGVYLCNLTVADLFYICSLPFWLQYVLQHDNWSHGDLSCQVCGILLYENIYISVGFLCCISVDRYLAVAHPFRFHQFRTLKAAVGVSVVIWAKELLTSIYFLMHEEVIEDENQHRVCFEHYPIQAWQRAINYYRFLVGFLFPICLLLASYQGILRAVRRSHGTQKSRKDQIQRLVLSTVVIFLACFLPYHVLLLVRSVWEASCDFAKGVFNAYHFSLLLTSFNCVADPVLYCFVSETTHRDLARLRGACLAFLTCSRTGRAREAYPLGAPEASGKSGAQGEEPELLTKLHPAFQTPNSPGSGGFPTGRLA

Structure (SMILES) | Kb [µM] | Δ | Log (α) | −Log (KB) | Log (αβ/KB) | Log (β)
CNc1nc(NCc2ccccc2)nc(-c2ccccc2CO)n1 [Compound 5] | 30.9 | 0.05 |  |  |  | 
Nc1nc(NCCc2ccc(Oc3ccccc3)cc2)nc(-c2ccccc2CO)n1 [Compound 64, (2-(4-Amino-6-((4-phenoxyphenethyl)amino)-1,3,5-triazin-2-yl)-phenyl)methanol] | 10 | 0.59 |  |  |  | 
Cc1ccccc1-c1nc(N)nc(NCc2ccccc2)n1 [Compound 14, N^2-Benzyl-6-(o-tolyl)-1,3,5-triazine-2,4-diamine] |  | Weak PAM | Weak PAM | Weak PAM | Weak PAM | Weak PAM
Nc1nc(NCCc2ccc(Oc3ccccc3)cc2)nc(-c2cc(Cl)ccc2CO)n1 [Compound 81, (2-(4-Amino-6-((4-phenoxyphenethyl)amino)-1,3,5-triazin-2-yl)-4-chlorophenyl)methanol] | 25.7 | 0.56 |  |  |  | 
Nc1nc(NCc2ccccc2)nc(-c2ccc(Cl)cc2CO)n1 [Compound 26, (2-(4-Amino-6-(benzylamino)-1,3,5-triazin-2-yl)-5-chlorophenyl)methanol] | 17.4 | 0.56 |  |  |  | 
CNCc1ccccc1-c1nc(N)nc(NCc2ccccc2)n1 [Compound 19, N^2-Benzyl-6-(2-((methylamino)methyl)phenyl)-1,3,5-triazine-2,4-diamine] |  | Weak PAM | Weak PAM | Weak PAM | Weak PAM | Weak PAM
CCNc1nc(NCc2ccccc2)nc(-c2ccccc2CO)n1 [Compound 6, (2-(4-(Benzylamino)-6-(ethylamino)-1,3,5-triazin-2-yl)phenyl)-methanol] | 23.4 | 0.03 |  |  |  | 
CCOc1ccc(CNc2nc(N)nc(-c3ccccc3CO)n2)cc1 [Compound 56, (2-(4-Amino-6-((4-ethoxybenzyl)amino)-1,3,5-triazin-2-yl)-phenyl)methanol] | 17 | 0.26 |  |  |  | 
Nc1nc(NCc2ccc(Oc3ccccc3)cc2)nc(-c2ccccc2CO)n1 [Compound 59, (2-(4-Amino-6-((4-phenoxybenzyl)amino)-1,3,5-triazin-2-yl)-phenyl)methanol] | 6.46 | 0.83 |  |  |  | 
Nc1nc(NCc2ccc(OC3CC3)cc2)nc(-c2ccccc2CO)n1 [Compound 58, (2-(4-Amino-6-((4-cyclopropoxybenzyl)amino)-1,3,5-triazin-2-yl)phenyl)methanol] | 8.51 | 0.46 |  |  |  | 
Nc1nc(NCCCc2ccc(Oc3ccccc3)cc2)nc(-c2ccccc2CO)n1 [Compound 65, (2-(4-Amino-6-((3-(4-phenoxyphenyl)propyl)amino)-1,3,5-triazin-2-yl)phenyl)methanol] | 21.4 | 0.53 |  |  |  | 
CC(C)Oc1ccc(CNc2nc(N)nc(-c3ccccc3CO)n2)cc1 [Compound 57, (2-(4-Amino-6-((4-isopropoxybenzyl)amino)-1,3,5-triazin-2-yl)-phenyl)methanol] | 10.2 | 0.38 |  |  |  | 
Nc1nc(NCCCCc2ccccc2)nc(-c2cc(Cl)ccc2CO)n1 [Compound 79, (2-(4-Amino-6-((4-phenylbutyl)amino)-1,3,5-triazin-2-yl)-4-chlorophenyl)methanol] | 10.5 | 0.83 |  |  |  | 
Nc1nc(NCc2ccc(Oc3ccccc3)cc2)nc(-c2cc(Cl)ccc2CO)n1 [Compound 80, (2-(4-Amino-6-((4-phenoxybenzyl)amino)-1,3,5-triazin-2-yl)-4-chlorophenyl)methanol] | 20 | 0.47 |  |  |  | 
Nc1nc(NCCc2ccccc2)nc(-c2ccccc2CO)n1 [Compound 61] | 31.6 | 0.31 |  |  |  | 

Results, then the compound that gave them:

Kb [µM] | Δ | Log (α) | −Log (KB) | Log (αβ/KB) | Log (β) | Structure (SMILES)
8.91 | 0.82 |  |  |  |  | Nc1nc(NCCc2ccc(Oc3ccccc3)cc2)nc(-c2c(F)cccc2CO)n1 [Compound 75, (2-(4-Amino-6-((4-phenoxyphenethyl)amino)-1,3,5-triazin-2-yl)-3-fluorophenyl)methanol]
35.5 | 0.24 |  |  |  |  | Nc1nc(NCc2ccc(F)cc2)nc(-c2c(F)cccc2CO)n1 [Compound 68, (2-(4-Amino-6-((4-fluorobenzyl)amino)-1,3,5-triazin-2-yl)-3-fluorophenyl)methanol]
11.5 | 0.81 |  |  |  |  | Nc1nc(NCCCc2ccc(Oc3ccccc3)cc2)nc(-c2c(F)cccc2CO)n1 [Compound 76, (2-(4-Amino-6-((3-(4-phenoxyphenyl)propyl)amino)-1,3,5-triazin-2-yl)-3-fluorophenyl)methanol]
33.9 | 0.36 |  |  |  |  | Nc1nc(NCCCc2ccccc2)nc(-c2c(F)cccc2CO)n1 [Compound 73, (2-(4-Amino-6-((3-phenylpropyl)amino)-1,3,5-triazin-2-yl)-3-fluorophenyl)methanol]
9.12 | 0.82 |  |  |  |  | Nc1nc(NCCc2ccccc2)nc(-c2c(F)cccc2CO)n1 [Compound 72, (2-(4-Amino-6-(phenethylamino)-1,3,5-triazin-2-yl)-3-fluorophenyl)methanol]
204 | −0.12 |  |  |  |  | Nc1nc(NCc2ccccc2)nc(-c2c(F)cccc2CO)n1 [Compound 25, (2-(4-Amino-6-(benzylamino)-1,3,5-triazin-2-yl)-3-fluorophenyl)-methanol]
 | Weak PAM | Weak PAM | Weak PAM | Weak PAM | Weak PAM | COc1cccc(CO)c1-c1nc(N)nc(NCc2ccccc2)n1 [Compound 32, (2-(4-Amino-6-(benzylamino)-1,3,5-triazin-2-yl)-3-methoxyphenyl)methanol]
39.8 | 0.26 |  |  |  |  | Cc1cccc(CNc2nc(N)nc(-c3ccccc3CO)n2)c1 [Compound 51, (2-(4-Amino-6-((3-methylbenzyl)amino)-1,3,5-triazin-2-yl)-phenyl)methanol]
102 | −0.28 |  |  |  |  | COc1ccccc1CNc1nc(N)nc(-c2ccccc2CO)n1 [Compound 53, (2-(4-Amino-6-((2-methoxybenzyl)amino)-1,3,5-triazin-2-yl)-phenyl)methanol]
69.2 | −0.45 |  |  |  |  | COc1cccc(-c2nc(N)nc(NCc3ccccc3)n2)c1CO [Compound 29, (2-(4-Amino-6-(benzylamino)-1,3,5-triazin-2-yl)-6-methoxyphenyl)methanol]
77.6 | −0.09 |  |  |  |  | COc1cccc(CNc2nc(N)nc(-c3ccccc3CO)n2)c1 [Compound 54, (2-(4-Amino-6-((3-methoxybenzyl)amino)-1,3,5-triazin-2-yl)-phenyl)methanol]
53.7 | 0.25 |  |  |  |  | Nc1nc(NCc2ccccc2F)nc(-c2ccccc2CO)n1 [Compound 41, (2-(4-Amino-6-((2-fluorobenzyl)amino)-1,3,5-triazin-2-yl)-phenyl)methanol]
10.7 | 0.59 |  |  |  |  | Nc1nc(NCc2cccc(Cl)c2)nc(-c2ccccc2CO)n1 [Compound 45, (2-(4-Amino-6-((3-chlorobenzyl)amino)-1,3,5-triazin-2-yl)-phenyl)methanol]
77.6 | −0.19 |  |  |  |  | COc1ccccc1CNc1nc(N)nc(-c2c(F)cccc2CO)n1 [Compound 70, (2-(4-Amino-6-((2-methoxybenzyl)amino)-1,3,5-triazin-2-yl)-3-fluorophenyl)methanol]
